Laboratory results published in ChEMBL document CHEMBL1140138, “Novel opioid peptide derived antagonists containing (2S)-2-methyl-3-(2,6-dimethyl-4-carbamoylphenyl)propanoic acid [(2S)-Mdcp]” (J Med Chem, 2008).
pIC50, pKi: −log10 of the molar value. Bridge positions count the residues as written; N and C are the ends. Square brackets hold non-standard residues; d marks the D form. Peptide text beside a SMILES is read from it. * marks the point of attachment. Phe(4-NO2) = N[C@@H](Cc1ccc([N+](=O)[O-])cc1)C(=O)O; X1 = Cc1cc(C(N)=O)cc(C)c1C[C@H](C)C(=O)*; Phe(4-F) = N[C@@H](Cc1ccc(F)cc1)C(=O)O; d2Nal = N[C@H](Cc1ccc2ccccc2c1)C(=O)O; Dmt = Cc1cc(O)cc(C)c1C[C@H](N)C(=O)O; dPen = CC(C)(S)[C@@H](N)C(=O)O; Pen = CC(C)(S)[C@H](N)C(=O)O; Sar = CNCC(=O)O

What was measured:
[1] = target: Mu-type opioid receptor (Cavia porcellus, UniProt P97266); test: (§1) Antagonist activity against mu opioid receptor in guinea pig ileum assessed as effect on TAPP-induced response; type: functional, tissue-based
Summary of the method: (§2)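 Isolated tissue bioassays: mu and kappa antagonism measured in guinea pig ileum, delta antagonism in mouse vas deferens. Antagonist potency expressed as Ke (nM).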

[2] = target: Delta-type opioid receptor (Mus musculus) (UniProt P32300); test: (§3) Antagonist activity against delta opioid receptor in mouse vas deference assessed as effect on DPDPE-induced response; type: functional; summary of the method: as §2
[3] = target: Mu-type opioid receptor (Cavia porcellus) (UniProt P97266); test: as §1; type: functional, tissue-based; summary of the method: as §2
[4] = target: Delta-type opioid receptor (Mus musculus, UniProt P32300); test: as §3; type: functional; summary of the method: as §2
[5] = target: Kappa-type opioid receptor (Cavia porcellus, UniProt P41144); test: Displacement of [3H]U69593 from kappa opioid receptor in guinea pig brain membrane; type: cell membranes
[6] = target: Kappa-type opioid receptor (Cavia porcellus) (UniProt P41144); test: Antagonist activity against kappa opioid receptor in guinea pig ileum assessed as effect on U50488-induced response; type: functional, tissue-based; summary of the method: as §2
[7] = target: Mu-type opioid receptor (Rattus norvegicus, UniProt P33535); test: Displacement of [3H]DAMGO from mu opioid receptor in rat brain membrane; type: cell membranes
Summary of the method: (§4)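 Opioid receptor binding in rat brain membrane preparations. Affinity expressed as Ki (nM).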

[8] = target: Delta-type opioid receptor (Rattus norvegicus, UniProt P33533); test: Displacement of [3H]DSLET from delta opioid receptor in rat brain membrane; type: cell membranes; summary of the method: as §4
Sequence of Delta-type opioid receptor (Rattus norvegicus, UniProt P33533) (P33533 whole entry): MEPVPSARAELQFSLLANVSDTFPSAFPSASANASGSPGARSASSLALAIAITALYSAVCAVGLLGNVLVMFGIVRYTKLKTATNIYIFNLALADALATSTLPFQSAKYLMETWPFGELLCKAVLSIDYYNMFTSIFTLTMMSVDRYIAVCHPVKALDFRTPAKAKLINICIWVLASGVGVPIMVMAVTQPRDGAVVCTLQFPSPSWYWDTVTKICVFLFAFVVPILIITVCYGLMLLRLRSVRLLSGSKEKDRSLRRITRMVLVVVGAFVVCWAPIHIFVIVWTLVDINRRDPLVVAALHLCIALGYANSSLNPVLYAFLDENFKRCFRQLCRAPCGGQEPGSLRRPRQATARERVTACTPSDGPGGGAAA

Sequence of Kappa-type opioid receptor (Cavia porcellus) (P41144 whole entry): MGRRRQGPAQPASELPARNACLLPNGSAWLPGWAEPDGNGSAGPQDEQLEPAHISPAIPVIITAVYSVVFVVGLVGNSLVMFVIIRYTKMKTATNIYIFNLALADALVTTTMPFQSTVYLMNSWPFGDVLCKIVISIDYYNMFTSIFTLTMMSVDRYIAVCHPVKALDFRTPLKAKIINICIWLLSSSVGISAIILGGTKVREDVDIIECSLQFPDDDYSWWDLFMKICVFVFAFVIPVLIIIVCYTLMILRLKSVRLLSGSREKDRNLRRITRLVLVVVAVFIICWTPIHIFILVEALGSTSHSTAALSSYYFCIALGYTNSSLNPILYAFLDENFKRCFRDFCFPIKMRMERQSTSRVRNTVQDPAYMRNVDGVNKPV
Sequence of Kappa-type opioid receptor (P41144 whole entry): as above
Sequence of Mu-type opioid receptor (Cavia porcellus, UniProt P97266) (P97266 whole entry): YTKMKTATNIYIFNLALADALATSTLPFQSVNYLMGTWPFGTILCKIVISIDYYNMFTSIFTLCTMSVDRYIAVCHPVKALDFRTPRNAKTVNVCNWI
Sequence of Mu-type opioid receptor (Cavia porcellus) (P97266 whole entry): as above
Sequence of Delta-type opioid receptor (Mus musculus) (P32300 whole entry): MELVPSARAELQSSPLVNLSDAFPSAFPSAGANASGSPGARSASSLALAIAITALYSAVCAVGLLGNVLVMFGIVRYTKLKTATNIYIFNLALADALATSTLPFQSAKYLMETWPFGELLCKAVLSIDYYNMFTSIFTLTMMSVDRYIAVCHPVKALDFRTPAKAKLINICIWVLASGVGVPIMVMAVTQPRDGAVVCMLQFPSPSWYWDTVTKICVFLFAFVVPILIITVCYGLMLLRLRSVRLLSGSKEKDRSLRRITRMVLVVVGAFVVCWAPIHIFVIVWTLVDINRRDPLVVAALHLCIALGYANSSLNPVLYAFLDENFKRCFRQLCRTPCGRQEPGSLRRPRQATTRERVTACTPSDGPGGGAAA
Sequence of Mu-type opioid receptor (Rattus norvegicus, UniProt P33535) (P33535 whole entry): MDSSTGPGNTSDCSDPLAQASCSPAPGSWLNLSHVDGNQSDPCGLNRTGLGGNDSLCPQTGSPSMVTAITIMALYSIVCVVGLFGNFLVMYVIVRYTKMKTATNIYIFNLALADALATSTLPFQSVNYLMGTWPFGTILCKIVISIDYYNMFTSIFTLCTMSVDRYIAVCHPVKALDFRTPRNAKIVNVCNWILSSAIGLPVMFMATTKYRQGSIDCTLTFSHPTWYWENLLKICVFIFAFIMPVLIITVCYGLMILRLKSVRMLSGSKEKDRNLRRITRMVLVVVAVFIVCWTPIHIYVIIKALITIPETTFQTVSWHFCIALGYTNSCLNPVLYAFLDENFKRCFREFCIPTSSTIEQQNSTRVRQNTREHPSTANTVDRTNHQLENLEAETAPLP
Sequence of Delta-type opioid receptor (Mus musculus, UniProt P32300) (P32300 whole entry): as the sequence (P32300 whole entry) above

## Cc1cc(O)cc(C)c1C[C@H](N)C(=O)N1CCC[C@H]1C(=O)N[C@@H](Cc1c[nH]c2ccccc12)C(=O)N[C@H](Cc1ccc2ccccc2c1)C(N)=O [ANTANAL-1] (H-[Dmt]PW[d2Nal]-NH2)
[1]
  pKi: 8.62

## Cc1cc(O)cc(C)c1C[C@H](N)C(=O)N(C)CC(=O)N[C@@H](Cc1ccccc1)C(=O)N[C@H](Cc1ccc2ccccc2c1)C(N)=O (H-[Dmt][Sar]F[d2Nal]-NH2)
[2]
  Ke: 305 nM
[3]
  Ke: 2.34 nM

## Cc1cc(O)cc(C)c1CCC(=O)N[C@@H]1CCCCNC(=O)NC[C@@H](C(N)=O)NC(=O)[C@H](Cc2ccccc2)NC(=O)CNC1=O
[4]
  pKi: 6.56
[1]
  pKi: 7.81

## Cc1cc(O)cc(C)c1C[C@H](C)C(=O)N[C@@H]1CSSC[C@H](C(N)=O)NC(=O)[C@H](Cc2ccc([N+](=O)[O-])cc2)NC(=O)CNC1=O
[5]
  pKi: 7.03
[2]
  Ke: 3.48 nM
[6]
  Ke: 6.41 nM
[3]
  Ke: 1.48 nM

## Cc1cc(O)cc(C)c1C[C@H](N)C(=O)N1CCC[C@H]1C(=O)N[C@@H](Cc1ccccc1)C(=O)N[C@H](Cc1ccc2ccccc2c1)C(N)=O [ANTANAL-2] (H-[Dmt]PF[d2Nal]-NH2)
[1]
  pKi: 8.82

## C[C@@H](O)[C@H](NC(=O)[C@H]1NC(=O)[C@H]([C@@H](C)O)NC(=O)[C@H](CCCN)NC(=O)[C@@H](Cc2c[nH]c3ccccc23)NC(=O)[C@H](Cc2ccc(O)cc2)NC(=O)[C@@H](NC(=O)[C@H](N)Cc2ccccc2)CSSC1(C)C)C(N)=O
[1]
  pIC50: 8.55

## CC[C@H](C)[C@H](NC(=O)[C@H](CCCNC(=N)N)NC(=O)[C@H](CCCNC(=N)N)NC(=O)[C@H](CC(C)C)NC(=O)[C@H](Cc1ccccc1)NC(=O)CNC(=O)CNC(=O)[C@@H](C)Cc1c(C)cc(C(N)=O)cc1C)C(=O)N[C@@H](CCCNC(=N)N)C(=O)N1CCC[C@H]1C(=O)N[C@@H](CCCCN)C(N)=O
[7]
  pKi: 7.53
[5]
  pKi: 7.59
[8]
  pKi: 7.57
[2]
  Ke: 843 nM
[6]
  Ke: 5.96 nM
[3]
  Ke: 401 nM

## Cc1cc(O)cc(C)c1C[C@H](C)C(=O)N[C@H]1C(=O)NCC(=O)N[C@@H](Cc2ccc(F)cc2)C(=O)N[C@H](C(=O)N[C@@H](Cc2ccccc2)C(=O)O)C(C)(C)SSC1(C)C
[7]
  pKi: 6.39
[5]
  pKi: 5.43
[8]
  pKi: 8.63
[2]
  Ke: 0.785 nM
[6]
  Ke: 4370 nM
[3]
  Ke: 668 nM

## Cc1cc(C(N)=O)cc(C)c1C[C@H](C)C(=O)N[C@@H]1CSSC[C@H](C(N)=O)NC(=O)[C@H](Cc2ccc([N+](=O)[O-])cc2)NC(=O)CNC1=O (X1-[dC]G[Phe(4-NO2)][dC]-NH2; disulfide 1-4)
[2]
  Ke: 9.78 nM
[6]
  Ke: 18.9 nM
[3]
  Ke: 1.24 nM

## Cc1cc(C(N)=O)cc(C)c1C[C@H](C)C(=O)N[C@H]1C(=O)NCC(=O)N[C@@H](Cc2ccc(F)cc2)C(=O)N[C@H](C(=O)N[C@@H](Cc2ccccc2)C(=O)O)C(C)(C)SSC1(C)C (X1-[dPen]G[Phe(4-F)][Pen]F-OH; disulfide 1-4)
[2]
  Ke: 0.326 nM
[6]
  Ke: 9980 nM
[3]
  Ke: 1170 nM
